Data reported in ChEMBL document CHEMBL1128446, “Pyrazinoic acid esters with broad spectrum in vitro antimycobacterial activity” (1995).
Values after ≈ are worked out from the molar mass of the structure shown.

Experiments:
Format in all cases: functional
Mycobacterium avium [1] = assay: Minimum Inhibitory Concentration in clinical isolates against Mycobacterium avium complex 101
Procedure, shortened: (§1)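 Broth macrodilution in tubes of modified Middlebrook 7H10 broth (agar and malachite green omitted) with 10% OADC and 0.05% Tween 80 at pH 5.8. Cultures were grown 3 days at 37 °C on a rotary shaker, then diluted with 7H10 broth to 1 Klett unit/mL. Stocks were made in water or DMSO and filter-sterilised; 2-fold serial dilutions were tested. Tubes shaken 7–10 days at 37 °C, with a drug-free control. MIC = lowest concentration (μg/mL) with no visible turbidity.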

[2] = system: Mycobacterium tuberculosis; assay: Minimum Inhibitory Concentration against Mycobacterium tuberculosis ATCC 27294; settings: Mycobacterium tuberculosis, ATCC 27294; read-out: MIC; procedure, shortened: as §1
[3] = system: Mycobacterium tuberculosis; assay: Minimum Inhibitory Concentration against Mycobacterium tuberculosis ATCC 35801; procedure, shortened: as §1
Mycobacterium kansasii = assay: Minimum Inhibitory Concentration against clinical isolates of Mycobacterium kansasii S
Procedure, shortened: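 Grown 3 days at 37 °C on a rotary shaker in modified Middlebrook 7H10 broth (agar and malachite green omitted) with 10% OADC and 0.05% Tween 80. Diluted to 1 Klett unit/mL. Tubes held serial 2-fold dilutions in 7H10 broth at pH 5.8, from stocks in water or DMSO, and were shaken at 37 °C for 7–10 days with a drug-free control. MIC was the lowest concentration with no visible turbidity.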

Mycobacterium avium [4] = assay: Minimum Inhibitory Concentration against clinical isolates of Mycobacterium avium complex ATCC 49601; procedure, shortened: as §1

Row | SMILES | MIC (Mycobacterium avium [1]) [µg/mL] | MIC [2] [µg/mL] | MIC [3] [µg/mL] | MIC (Mycobacterium kansasii) [µg/mL] | MIC (Mycobacterium avium [4]) [µg/mL]
1 | O=C(OCc1ccc(Br)cc1)c1cnc(Cl)cn1 | 32 (≈ 97.7 µM) | 1 (≈ 3.05 µM) | 1 (≈ 3.05 µM) | 0.125 (≈ 0.382 µM) | 64 (≈ 195 µM)
2 | CCCCC(OC(=O)c1cnc(Cl)cn1)c1ccccc1 (configuration not stated) | 128 (≈ 420 µM) | 4 (≈ 13.1 µM) | 2 (≈ 6.56 µM) | 1 (≈ 3.28 µM) | 64 (≈ 210 µM)
3 | CCCCCCCCCCCCCCCOC(=O)c1cnccn1 | 32 (≈ 95.7 µM) | 0.06 (≈ 0.179 µM) | 0.12 (≈ 0.359 µM) | 1 (≈ 2.99 µM) | 8 (≈ 23.9 µM)
4 | CC(C)(C)C(OC(=O)c1cnc(Cl)cn1)c1ccccc1 (configuration not stated) | 128 (≈ 420 µM) | 4 (≈ 13.1 µM) | 4 (≈ 13.1 µM) | 2 (≈ 6.56 µM) | 256 (≈ 840 µM)
5 | O=C(Oc1c(Br)cc(Br)cc1Br)c1cnccn1 | 128 (≈ 293 µM) | 32 (≈ 73.2 µM) | 32 (≈ 73.2 µM) | 64 (≈ 146 µM) | 128 (≈ 293 µM)
6 | Cc1ccc(C(C)OC(=O)c2cnc(Cl)cn2)cc1 (configuration not stated) | 256 (≈ 925 µM) | 1 (≈ 3.61 µM) | 1 (≈ 3.61 µM) | 1 (≈ 3.61 µM) | 16 (≈ 57.8 µM)
7 | Cc1cc(C(C)(C)C)c(OC(=O)c2cnccn2)c(C(C)(C)C)c1 | > 1020 | 128 (≈ 392 µM) | – | > 16 | > 1020
8 | O=C(OCCc1ccc(Cl)cc1)c1cnc(Cl)cn1 | 16 (≈ 53.8 µM) | 2 (≈ 6.73 µM) | 32 (≈ 108 µM) | 0.5 (≈ 1.68 µM) | 8 (≈ 26.9 µM)
9 | O=C(OC(c1ccccc1)c1ccccc1)c1cnc(Cl)cn1 | > 64 | 16 (≈ 49.3 µM) | 16 (≈ 49.3 µM) | 8 (≈ 24.6 µM) | > 64
10 | CCCCCCCC(OC(=O)c1cnc(Cl)cn1)C(C)C (configuration not stated) | > 256 | 0.5 (≈ 1.6 µM) | 2 (≈ 6.39 µM) | 0.25 (≈ 0.799 µM) | 256 (≈ 818 µM)
11 | CCCCCCCCCCC(OC(=O)c1cnc(Cl)cn1)C(C)(C)C (configuration not stated) | > 256 | 16 (≈ 43.4 µM) | 8 (≈ 21.7 µM) | 4 (≈ 10.8 µM) | 256 (≈ 694 µM)
12 | CCCCCCCC(C)(CCCC)OC(=O)c1cnc(Cl)cn1 (configuration not stated) | > 256 | 4 (≈ 11.7 µM) | 8 (≈ 23.5 µM) | 16 (≈ 46.9 µM) | > 256
13 | CCCCCCCCOC(=O)c1cnc(Cl)cn1 | 16 (≈ 59.1 µM) | 0.06 (≈ 0.222 µM) | < 0.03 | < 0.03 | 16 (≈ 59.1 µM)
14 | CCCCCOC(=O)c1cnc(Cl)cn1 | 32 (≈ 140 µM) | 0.06 (≈ 0.262 µM) | 0.25 (≈ 1.09 µM) | < 0.03 | 32 (≈ 140 µM)
15 | CC(C)COC(=O)c1cnccn1 | 256 (≈ 1420 µM) | < 8 | 16 (≈ 88.8 µM) | > 64 | –
16 | CCOC(=O)c1cnc(Cl)cn1 | 128 (≈ 686 µM) | 1 (≈ 5.36 µM) | 2 (≈ 10.7 µM) | 2 (≈ 10.7 µM) | 128 (≈ 686 µM)
17 | COC(=O)c1cnc(Cl)cn1 | 256 (≈ 1480 µM) | 4 (≈ 23.2 µM) | 8 (≈ 46.4 µM) | 2 (≈ 11.6 µM) | 64 (≈ 371 µM)
18 | CCCCCCC(C)OC(=O)c1cnc(Cl)cn1 (configuration not stated) | 8 (≈ 29.5 µM) | 0.06 (≈ 0.222 µM) | 0.25 (≈ 0.923 µM) | < 0.015 | 16 (≈ 59.1 µM)
19 | CCCCCCCCCC(C)OC(=O)c1cnc(Cl)cn1 (configuration not stated) | 16 (≈ 51.1 µM) | 0.25 (≈ 0.799 µM) | 0.125 (≈ 0.4 µM) | 0.25 (≈ 0.799 µM) | 16 (≈ 51.1 µM)
20 | CCCCCC(CC)OC(=O)c1cnc(C)cn1 (configuration not stated) | 64 (≈ 256 µM) | 1 (≈ 3.99 µM) | 0.5 (≈ 2 µM) | 4 (≈ 16 µM) | 64 (≈ 256 µM)
21 | O=C(OCc1ccccc1)c1cnc(Cl)cn1 | 8 (≈ 32.2 µM) | 1 (≈ 4.02 µM) | 0.5 (≈ 2.01 µM) | 1 (≈ 4.02 µM) | 4 (≈ 16.1 µM)
22 | CC(C)(C)OC(=O)c1cnc(Cl)cn1 | 128 (≈ 596 µM) | 0.25 (≈ 1.16 µM) | 0.5 (≈ 2.33 µM) | < 1 | 128 (≈ 596 µM)
23 | O=C(Oc1cccc2ccccc12)c1cnccn1 | 128 (≈ 511 µM) | 8 (≈ 32 µM) | – | > 16 | 64 (≈ 256 µM)
24 | C=CCOC(=O)c1cnc(Cl)cn1 | 64 (≈ 322 µM) | 1 (≈ 5.04 µM) | 1 (≈ 5.04 µM) | < 1 | 64 (≈ 322 µM)
25 | O=C(OCCc1ccccc1)c1cnc(Cl)cn1 | 32 (≈ 122 µM) | 1 (≈ 3.81 µM) | 1 (≈ 3.81 µM) | 0.25 (≈ 0.952 µM) | 8 (≈ 30.5 µM)
26 | CC(OC(=O)c1cnc(Cl)cn1)c1ccc(Br)cc1 (configuration not stated) | 32 (≈ 93.7 µM) | 2 (≈ 5.85 µM) | 8 (≈ 23.4 µM) | 0.25 (≈ 0.732 µM) | 16 (≈ 46.8 µM)
27 | CCCOC(=O)c1cnc(Cl)cn1 | 16 (≈ 79.8 µM) | 0.06 (≈ 0.299 µM) | < 0.03 | 0.25 (≈ 1.25 µM) | 16 (≈ 79.8 µM)
28 | CCCCCCCOC(=O)c1cnc(Cl)cn1 | 8 (≈ 31.2 µM) | 0.06 (≈ 0.234 µM) | < 0.03 | < 0.03 | 16 (≈ 62.3 µM)
29 | CCC(C)(CC)OC(=O)c1cnc(Cl)cn1 | > 256 | 8 (≈ 33 µM) | 8 (≈ 33 µM) | 2 (≈ 8.24 µM) | 256 (≈ 1050 µM)
30 | CCCCCCOC(=O)c1cnc(Cl)cn1 | 32 (≈ 132 µM) | 0.125 (≈ 0.515 µM) | 0.125 (≈ 0.515 µM) | 0.015 (≈ 0.0618 µM) | 16 (≈ 65.9 µM)
